Type in all cases: functional
Assay [1] deals with Trypanosoma brucei rhodesiense. The assay is described as follows: In Vitro measurement of inhibition of Leucine uptake in cell culture of Trypanosoma rhodesiense. Conditions: read-out: ID50 (the source's name). In short, it runs like this:
(§1)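 Trypanosomes harvested from infected rats, cultured 3 h with several concentrations of drug, usually 0.1–100 µg/mL. Radiolabeled L-leucine uptake measured. ID50 is the concentration in µg/mL giving 50% inhibition of incorporation.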

The test system of assay [2] is Mus musculus. The assay is described as follows: Trypanocidal Activity at I.C.E. value 0.38 when administered subcutaneously. In short, it runs like this: (§2)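 Blood-stage T. rhodesiense infection came from a standard inoculum lethal to all untreated mice. Drug was given by subcutaneous injection to groups of five mice. Survival beyond 30 days counted as cure. […] Sub-curative doses scored 0, and data were normalized at each dose.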

Assay [3] relates to Trypanosoma brucei rhodesiense. Kind of assay: In Vitro measurement of inhibition of Thymidine uptake in cell culture of Trypanosoma rhodesiense. Conditions: read-out: ID50 (the source's name).
In assay [4] the test system is Mus musculus. Kind of assay: Trypanocidal Activity at I.C.E. value 0.55 when administered perorally.
For assay [5], the system named is Trypanosoma brucei rhodesiense. The assay is described as follows: In Vitro measurement of inhibition of thymidine uptake in cell culture of Trypanosoma rhodesiense. Conditions: read-out: ID50 (the source's name). The method, boiled down: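 Parasites harvested from infected rats and incubated 3 h across a drug concentration series, usually 0.1–100 µg/mL. Incorporation of radiolabeled thymidine measured. ID50 is the concentration (µg/mL) producing 50% inhibition.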

Assay [6] concerns Mus musculus. Kind of assay: Trypanocidal Activity at I.C.E. value 0.87 when administered subcutaneously. In short, it runs like this: (§3)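 Mice, in groups of five per dose, were given a standard inoculum of blood-stage T. rhodesiense that is lethal to all untreated controls, then dosed subcutaneously. Usually 11 dose levels were used (2^n × 0.42 mg/kg).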
The subject of assay [7] is Trypanosoma brucei rhodesiense. Kind of assay: In Vitro measurement of inhibition of leucine uptake in cell culture of Trypanosoma rhodesiense. Conditions: read-out: ID50 (the source's name). The method, boiled down:
as §1

Assay [8] concerns Mus musculus. The assay is described as follows: Trypanocidal Activity at I.C.E. value 0.34 when administered subcutaneously. The method, boiled down:
as §2

The test system of assay [9] is Mus musculus. Kind of assay: Trypanocidal Activity at I.C.E. value >0.3 when administered perorally.
Assay [10] relates to Mus musculus. The assay is described as follows: Trypanocidal Activity at I.C.E. value 0.59 when administered perorally.
In assay [11] the test system is Mus musculus. The assay is described as follows: Trypanocidal Activity at I.C.E. value 0.85 when administered subcutaneously. In short, it runs like this: as §3
The test system of assay [12] is Mus musculus. Kind of assay: Trypanocidal Activity at I.C.E. value 0.89 when administered subcutaneously. The method, boiled down: as §3
For assay [13], the system named is Mus musculus. Kind of assay: Trypanocidal Activity at I.C.E. value 0.64 when administered subcutaneously. The method, boiled down: as §3
The test system of assay [14] is Mus musculus. The assay is described as follows: Trypanocidal Activity at I.C.E. value 0.19 when administered perorally.

The results in this text go back to ChEMBL document CHEMBL1124947, “Cationic antiprotozoal drugs. Trypanocidal activity of 2-(4'-formylphenyl)imidazo[1,2-a]pyridinium guanylhydrazones and related derivatives of quaternary heteroaromatic compounds” (J Med Chem, 1990).

Bounds are passed on as bounds.

`Br.CSC(=N)N/N=C/c1ccc(-c2cn3cc(C)ccc3[n+]2C)cc1.[Br-]`: the IC50 is greater than 10 µg/mL in assay [1] and 4 µg/mL in assay [3]. Besides, the CD50 with Mus musculus [2] was found to be 26 mg/kg.

Turning to `COc1ccc2n(c1)cc(-c1ccc(/C=N/NC(=N)N)cc1)[n+]2C.Cc1ccc(S(=O)(=O)O)cc1.Cc1ccc(S(=O)(=O)[O-])cc1`, the CD50 in the assay on Mus musculus [4] worked out at 6.6 mg/kg; in the assay with Mus musculus [6] it was 0.4 mg/kg. Also, the IC50 in assay [5] was determined as 5.9 µg/mL; in assay [7], 4.3 µg/mL.

Regarding `Br.CC/N=C(\NCC)N/N=C/C=C/c1ccc(-c2cn3ccccc3[n+]2C)cc1.[Br-]`, the CD50 in the assay with Mus musculus [8] came to 13 mg/kg; with Mus musculus [9], 53 mg/kg.

As to `C[n+]1c(-c2ccc(/C=N/NC(=N)NO)cc2)cn2ccccc21.Cc1ccc(S(=O)(=O)O)cc1.Cc1ccc(S(=O)(=O)[O-])cc1`, the CD50 in the assay on Mus musculus [10] was found to be 6.6 mg/kg; with Mus musculus [11] it was 0.8 mg/kg.

As to `C[n+]1c(/C=C/c2ccc(/C=N/NC(=N)N)cc2)cn2ccccc21.Cc1ccc(S(=O)(=O)O)cc1.Cc1ccc(S(=O)(=O)[O-])cc1`, the CD50 with Mus musculus [12] amounted to 0.1 mg/kg. Also, the IC50 in assay [5] was 2.7 µg/mL; in [7], 9.3 µg/mL.

With `Br.C[n+]1c(COc2ccc(/C=N/NC3=NCCCN3)cc2)cn2cc(C(F)(F)F)ccc21.[Br-]`, the CD50 with Mus musculus [13] amounted to 1.6 mg/kg; with Mus musculus [14] it was 106 mg/kg. Moreover, the IC50 in assay [5] turned out to be 0.4 µg/mL; in assay [7] it was 0.5 µg/mL.
